This note sets out measurements from ChEMBL document CHEMBL1151177, “Antiviral flavonoids from the seeds of Aesculus chinensis” (J Nat Prod, 2004).

Converted amounts (≈) assume the structure as drawn.

For test [1], the system named is Influenza A virus. Briefly: Antiviral activity against influenza virus type A H1N1 in MDCK cells assessed as inhibition of virus-induced cytopathic effect. Type of test: functional, organism-based. The method in brief: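 Two-fold serial dilutions were applied to cell monolayers, starting at the maximal noncytotoxic concentration. An equal volume of virus at 100 TCID50/mL was added, with an untreated infected control. Plates were held at 37 °C, humidified, for 2–5 days. CPE was scored 0–4 and expressed as percent of virus control. IC50 (µg/mL), the concentration halving CPE, was read from graphic plots.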

Test [2] is described as follows: Selectivity index, ratio of CC50 for MDCK cells to IC50 for influenza virus type A H1N1. The class given is functional. The gist of the method:
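SI was computed as CC50/IC50. CC50 came from microscopic morphology scoring (0–4) of monolayers after 2–5 days at 37 °C. IC50 came from CPE scoring of cells infected at 100 TCID50/mL and treated with two-fold dilutions for 2–5 days at 37 °C. Both values were read from graphic plots.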

Consider `O=c1c(O[C@@H]2O[C@H](CO)[C@@H](O)[C@H](O)[C@H]2O)c(-c2ccc(O)c(O)c2)oc2cc(O)cc(O)c12` [ISOQUERCETIN], for which, in test [1], the CC50 is over 400 µg/mL and the IC50 is over 500 µg/mL.
Consider `COc1ccc(-c2oc3cc(O)cc(O)c3c(=O)c2O[C@@H]2O[C@H](CO)[C@@H](O)[C@H](O)[C@H]2O[C@@H]2OC[C@@H](O)[C@H](O)[C@H]2O)cc1O[C@@H]1O[C@H](CO)[C@@H](O)[C@H](O)[C@H]1O` [AESCUFLAVOSIDE A], for which, in test [1], the cytotoxic concentration (CC50) is 322 µg/mL (≈ 417 µM) and the half-maximal inhibitory concentration (IC50) was over 500 µg/mL. Moreover, in test [2], the “Ratio CC50/IC50” value is under 0.6.
On to `O=c1c(O[C@@H]2O[C@H](CO)[C@@H](O)[C@H](O)[C@H]2O)c(-c2ccc(O)cc2)oc2cc(O)cc(O)c12` [ASTRAGALIN], for which, in test [1], the cytotoxic concentration (CC50) was determined as 392 µg/mL (≈ 875 µM) and the IC50 was 24.5 µg/mL (≈ 54.6 µM). Besides, the “Ratio CC50/IC50” value in test [2] was 16.
`O=c1c(O[C@@H]2O[C@H](CO)[C@@H](O)[C@H](O)[C@H]2O[C@@H]2OC[C@@H](O)[C@H](O)[C@H]2O)c(-c2ccc(O)c(O[C@@H]3O[C@H](CO)[C@@H](O)[C@H](O)[C@H]3O)c2)oc2cc(O)cc(O)c12`: in test [1], the cytotoxic concentration (CC50) was over 322 µg/mL and the IC50 was over 500 µg/mL.
As for `O=c1c(O[C@@H]2O[C@H](CO[C@@H]3O[C@H](CO)[C@@H](O)[C@H](O)[C@H]3O)[C@@H](O)[C@H](O)[C@H]2O[C@@H]2OC[C@@H](O)[C@H](O)[C@H]2O)c(-c2ccc(O)cc2)oc2cc(O)cc(O)c12`, in test [1], the cytotoxic concentration (CC50) was determined as 107 µg/mL (≈ 144 µM) and the IC50 is over 100 µg/mL. Also, the “Ratio CC50/IC50” value in test [2] is listed as under 1.1.
On the same counts, the results for `O=c1c(O[C@@H]2O[C@H](CO)[C@H](O)[C@H](O)[C@H]2O)c(-c2ccc(O)cc2)oc2cc(O)cc(O)c12` [TRIFOLIN] are 215 µg/mL (≈ 480 µM), over 300 µg/mL and under 0.7.
On to `O=c1c(O[C@@H]2O[C@H](CO)[C@@H](O)[C@H](O)[C@H]2O[C@@H]2OC[C@@H](O)[C@H](O)[C@H]2O)c(-c2ccc(O)cc2)oc2cc(O)cc(O)c12`, for which, in test [1], the half-maximal cytotoxic concentration (CC50) was 46.9 µg/mL (≈ 80.8 µM) and the IC50 is over 100 µg/mL. In addition, the “Ratio CC50/IC50” value in test [2] is reported as under 0.5.
Take `C[C@@H]1O[C@@H](OC[C@H]2O[C@@H](Oc3c(-c4ccc(O)c(O[C@@H]5O[C@H](CO)[C@@H](O)[C@H](O)[C@H]5O)c4)oc4cc(O)cc(O)c4c3=O)[C@H](O[C@@H]3OC[C@@H](O)[C@H](O)[C@H]3O)[C@@H](O)[C@@H]2O)[C@H](O)[C@H](O)[C@H]1O` [AESCUFLAVOSIDE]: in test [1], the CC50 turned out to be 108 µg/mL (≈ 119 µM) and the IC50 is over 100 µg/mL. The “Ratio CC50/IC50” value in test [2] is under 1.1.
Consider `O=c1c(O[C@@H]2O[C@H](CO)[C@@H](O)[C@H](O)[C@H]2O[C@@H]2OC[C@@H](O)[C@H](O)[C@H]2O)c(-c2ccc(O)c(O)c2)oc2cc(O)cc(O)c12`, for which, in test [1], the CC50 came out at 198 µg/mL (≈ 331 µM) and the 50% inhibitory concentration (IC50) was over 200 µg/mL. Besides, the “Ratio CC50/IC50” value in test [2] is on record as under 1.
Consider `NC(=O)c1ncn([C@@H]2O[C@H](CO)[C@@H](O)[C@H]2O)n1` [RIBAVIRIN], for which, in test [1], the 50% cytotoxic concentration (CC50) was over 125 µg/mL and the half-inhibitory concentration (IC50) is 62.5 µg/mL (≈ 256 µM).
Take `C[C@@H]1O[C@@H](Oc2c(-c3ccc(O)cc3)oc3cc(O)cc(O)c3c2=O)[C@H](O)[C@H](O)[C@H]1O[C@@H]1O[C@H](CO)[C@@H](O)[C@H](O)[C@H]1O`: in test [1], the CC50 came out at 375 µg/mL (≈ 631 µM) and the IC50 was over 500 µg/mL. Further, the “Ratio CC50/IC50” value in test [2] is under 0.8.

For orientation: CC50 means the concentration giving 50% cytotoxicity. A word on the IC50: it is the concentration that gives 50% inhibition.
